Assay results published in ChEMBL document CHEMBL4325889, “Natural products hybrids: 3,5,4'-Trimethoxystilbene-5,6,7-trimethoxyflavone chimeric analogs as potential cytotoxic agents against diverse human cancer cells” (Eur J Med Chem, 2019).

Key:
Assay type in all cases: functional
CCRF-CEM = experiment: Growth inhibition of human CCRF-CEM cells at 10 uM after 48 hrs by SRB assay relative to control; conditions: read-out: GI
In short: (§1)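 Screened at the National Cancer Institute by the standard NCI protocol using the sulforhodamine B assay, which measures cellular protein. Single dose of 10 µM. Result is percent growth inhibition; values above 100% mean cell number fell below the initial population. Values are the average of duplicates.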

HL-60(TB) = experiment: Growth inhibition of human HL-60(TB) cells at 10 uM after 48 hrs by SRB assay relative to control; conditions: HL-60, 48 h, read-out: GI
In short: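 Run at NCI under its standard single-dose protocol against a leukemia cell panel. Cells were exposed to 10 µM; growth was read by sulforhodamine B staining of cellular protein and expressed as % growth inhibition versus untreated control. Values above 100% mean the cell population fell below the starting count (cytocidal). Each value is the average of duplicates.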

K562 = experiment: Growth inhibition of human K562 cells at 10 uM after 48 hrs by SRB assay relative to control; conditions: K562, 48 h, read-out: GI; in short: as §1
MOLT-4 = experiment: Growth inhibition of human MOLT4 cells at 10 uM after 48 hrs by SRB assay relative to control; conditions: MOLT-4, 48 h, read-out: GI; in short: as §1
RPMI-8226 = experiment: Growth inhibition of human RPMI8226 cells at 10 uM after 48 hrs by SRB assay relative to control; conditions: RPMI-8226, 48 h, read-out: GI; in short: as §1
HOP-62 = experiment: Growth inhibition of human HOP62 cells at 10 uM after 48 hrs by SRB assay relative to control; conditions: HOP-62, 48 h, read-out: GI; in short: as §1
NCI-H226 = experiment: Growth inhibition of human NCI-H226 cells at 10 uM after 48 hrs by SRB assay relative to control; conditions: NCI-H226, 48 h, read-out: GI; in short: as §1
NCI-H23 = experiment: Growth inhibition of human NCI-H23 cells at 10 uM after 48 hrs by SRB assay relative to control; conditions: NCI-H23, 48 h, read-out: GI; in short: as §1
NCI-H460 = experiment: Growth inhibition of human NCI-H460 cells at 10 uM after 48 hrs by SRB assay relative to control; conditions: NCI-H460, 48 h, read-out: GI; in short: as §1
NCI-H522 = experiment: Growth inhibition of human NCI-H522 cells at 10 uM after 48 hrs by SRB assay relative to control; conditions: NCI-H522, 48 h, read-out: GI; in short: as §1
HCT-15 = experiment: Growth inhibition of human HCT15 cells at 10 uM after 48 hrs by SRB assay relative to control; conditions: HCT-15, 48 h, read-out: GI; in short: as §1
HT-29 = experiment: Growth inhibition of human HT-29 cells at 10 uM after 48 hrs by SRB assay relative to control; conditions: HT-29, 48 h, read-out: GI; in short: as §1
SW-620 = experiment: Growth inhibition of human SW620 cells at 10 uM after 48 hrs by SRB assay relative to control; conditions: SW-620, 48 h, read-out: GI
In short: (§2)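 NCI screen against its human cancer cell line panel by the standard NCI protocol, SRB protein stain. Single dose of 10 μM. Percent growth inhibition versus control; values above 100% mean the cell population fell below the starting number. Each value is the mean of duplicates.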

SF-295 = experiment: Growth inhibition of human SF295 cells at 10 uM after 48 hrs by SRB assay relative to control; conditions: SF-295, 48 h, read-out: GI; in short: as §1
SF-539 = experiment: Growth inhibition of human SF539 cells at 10 uM after 48 hrs by SRB assay relative to control; conditions: SF-539, 48 h, read-out: GI; in short: as §1
SNB-19 = experiment: Growth inhibition of human SNB19 cells at 10 uM after 48 hrs by SRB assay relative to control; conditions: SNB-19, 48 h, read-out: GI; in short: as §2
SNB-75 = experiment: Growth inhibition of human SNB75 cells at 10 uM after 48 hrs by SRB assay relative to control; conditions: SNB-75, 48 h, read-out: GI; in short: as §2
Malme-3M = experiment: Growth inhibition of human MALME-3M cells at 10 uM after 48 hrs by SRB assay relative to control; conditions: read-out: GI; in short: as §1
MDA-MB-435 = experiment: Growth inhibition of human MDA-MB-435 cells at 10 uM after 48 hrs by SRB assay relative to control; conditions: MDA-MB-435, 48 h, read-out: GI; in short: as §1
SK-MEL-28 = experiment: Growth inhibition of human SK-MEL-28 cells at 10 uM after 48 hrs by SRB assay relative to control; conditions: SK-MEL-28, 48 h, read-out: GI; in short: as §1
SK-MEL-5 = experiment: Growth inhibition of human SK-MEL-5 cells at 10 uM after 48 hrs by SRB assay relative to control; conditions: SK-MEL-5, 48 h, read-out: GI; in short: as §1
IGROV-1 = experiment: Growth inhibition of human IGROV1 cells at 10 uM after 48 hrs by SRB assay relative to control; conditions: IGROV-1, 48 h, read-out: GI; in short: as §1
OVCAR-5 = experiment: Growth inhibition of human OVCAR5 cells at 10 uM after 48 hrs by SRB assay relative to control; conditions: OVCAR-5, 48 h, read-out: GI; in short: as §1
OVCAR-8 = experiment: Growth inhibition of human OVCAR8 cells at 10 uM after 48 hrs by SRB assay relative to control; conditions: OVCAR-8, 48 h, read-out: GI; in short: as §1
786-0 = experiment: Growth inhibition of human 786-0 cells at 10 uM after 48 hrs by SRB assay relative to control; conditions: 786-0, 48 h, read-out: GI; in short: as §1
ACHN = experiment: Growth inhibition of human ACHN cells at 10 uM after 48 hrs by SRB assay relative to control; conditions: read-out: GI; in short: as §1
RXF 393 = experiment: Growth inhibition of human RXF393 cells at 10 uM after 48 hrs by SRB assay relative to control; conditions: RXF 393, 48 h, read-out: GI; in short: as §1
SN12C = experiment: Growth inhibition of human SN12C cells at 10 uM after 48 hrs by SRB assay relative to control; conditions: read-out: GI; in short: as §1
TK-10 = experiment: Growth inhibition of human TK10 cells at 10 uM after 48 hrs by SRB assay relative to control; conditions: TK-10, 48 h, read-out: GI; in short: as §2
PC-3 = experiment: Growth inhibition of human PC3 cells at 10 uM after 48 hrs by SRB assay relative to control; conditions: PC-3, 48 h, read-out: GI; in short: as §1
DU-145 = experiment: Growth inhibition of human DU145 cells at 10 uM after 48 hrs by SRB assay relative to control; conditions: DU-145, 48 h, read-out: GI; in short: as §1
BT-549 = experiment: Growth inhibition of human BT549 cells at 10 uM after 48 hrs by SRB assay relative to control; conditions: BT-549, 48 h, read-out: GI; in short: as §1
MDA-MB-468 = experiment: Growth inhibition of human MDA-MB-468 cells at 10 uM after 48 hrs by SRB assay relative to control; conditions: MDA-MB-468, 48 h, read-out: GI; in short: as §1

SMILES	inhibition of growth at 10 µM (CCRF-CEM)	inhibition of growth at 10 µM (HL-60(TB))	inhibition of growth at 10 µM (K562)	inhibition of growth at 10 µM (MOLT-4)	inhibition of growth at 10 µM (RPMI-8226)	inhibition of growth at 10 µM (HOP-62)	inhibition of growth at 10 µM (NCI-H226)	inhibition of growth at 10 µM (NCI-H23)	inhibition of growth at 10 µM (NCI-H460)	inhibition of growth at 10 µM (NCI-H522)	inhibition of growth at 10 µM (HCT-15)	inhibition of growth at 10 µM (HT-29)	inhibition of growth at 10 µM (SW-620)	inhibition of growth at 10 µM (SF-295)	inhibition of growth at 10 µM (SF-539)	inhibition of growth at 10 µM (SNB-19)	inhibition of growth at 10 µM (SNB-75)	inhibition of growth at 10 µM (Malme-3M)	inhibition of growth at 10 µM (MDA-MB-435)	inhibition of growth at 10 µM (SK-MEL-28)	further results
COc1cc2oc(-c3cccc(C(=O)Nc4ccc5c(c4)OCO5)c3)cc(=O)c2c(O)c1OC	2.77%	5.71%	5.51%	-0.5%	20.2%	39.6%	21.5%	27.3%	45.7%	23.9%	6.45%	23.7%	15.5%	7.93%	11.2%	27.9%	15.4%	11.9%	20.9%	10.2%	inhibition of growth at 10 µM (SK-MEL-5): 16%; inhibition of growth at 10 µM (IGROV-1): 18.4%; inhibition of growth at 10 µM (OVCAR-5): 11.1%; inhibition of growth at 10 µM (OVCAR-8): 69.4%; inhibition of growth at 10 µM (786-0): 35.7%; inhibition of growth at 10 µM (ACHN): 24.8%; inhibition of growth at 10 µM (RXF 393): 18.5%; inhibition of growth at 10 µM (SN12C): 31.3%; inhibition of growth at 10 µM (TK-10): 1.4%; inhibition of growth at 10 µM (PC-3): 27.7%; inhibition of growth at 10 µM (DU-145): 19.6%; inhibition of growth at 10 µM (BT-549): 16%; inhibition of growth at 10 µM (MDA-MB-468): 45.4%
COc1ccccc1NC(=O)c1cccc(-c2cc(=O)c3c(OC)c(OC)c(OC)cc3o2)c1	48.3%	10.1%	51.2%	38.7%	73.7%	30.6%	37.2%	34%	41.1%	56.5%	48.4%	38.6%	12.2%	38.2%	30.5%	17.5%	30.1%	22.9%	22.4%	24.6%	inhibition of growth at 10 µM (SK-MEL-5): 58.4%; inhibition of growth at 10 µM (IGROV-1): 27.5%; inhibition of growth at 10 µM (OVCAR-5): 18.6%; inhibition of growth at 10 µM (OVCAR-8): 42.7%; inhibition of growth at 10 µM (786-0): 39.2%; inhibition of growth at 10 µM (ACHN): 43.8%; inhibition of growth at 10 µM (RXF 393): 29.3%; inhibition of growth at 10 µM (SN12C): 34.6%; inhibition of growth at 10 µM (TK-10): 10.4%; inhibition of growth at 10 µM (PC-3): 43.6%; inhibition of growth at 10 µM (DU-145): 29.6%; inhibition of growth at 10 µM (BT-549): 44.9%; inhibition of growth at 10 µM (MDA-MB-468): 24.3%
